Rows were chosen to be rich in hits. Some 1.7% of all compounds tested hit in one or more screens of this group.
SR-BI DiI inh: blocks mouse SR-BI lipid uptake from DiI-HDL; inhibition, % at 12.5 µM; AID 488896; Q61009; hit rate 0.96% among 320,000; ldlA[mSR-BI] CHO cells, DiI-HDL uptake fluorescence, 3 h;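 active means mean replicate inhibition of at least 70% and a set share of replicates each scoring 70 or more; inconclusive means meets just one of the two criteria; inactive means fails both criteria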;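 further: 0% = median of neutral control wells and 100% = median of positive control wells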
Target sequence (Q61009 whole entry, looked up): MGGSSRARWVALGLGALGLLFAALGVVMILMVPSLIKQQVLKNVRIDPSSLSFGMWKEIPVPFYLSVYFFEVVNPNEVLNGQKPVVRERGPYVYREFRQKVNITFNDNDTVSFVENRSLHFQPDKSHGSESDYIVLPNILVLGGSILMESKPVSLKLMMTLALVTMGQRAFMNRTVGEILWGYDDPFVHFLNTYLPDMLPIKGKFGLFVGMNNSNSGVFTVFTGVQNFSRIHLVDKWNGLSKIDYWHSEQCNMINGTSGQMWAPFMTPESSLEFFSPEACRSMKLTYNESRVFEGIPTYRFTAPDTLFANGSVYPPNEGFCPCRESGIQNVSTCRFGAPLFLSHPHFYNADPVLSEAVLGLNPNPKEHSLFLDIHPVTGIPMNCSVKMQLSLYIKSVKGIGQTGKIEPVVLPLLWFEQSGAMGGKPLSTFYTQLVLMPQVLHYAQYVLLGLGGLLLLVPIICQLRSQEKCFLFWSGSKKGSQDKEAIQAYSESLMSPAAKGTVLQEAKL
CaV13 ICDI inh: Primary screen for inhibitors of IQ motif and Ca2+-dependent inactivation inhibitor domain binding in CACNA1D, Förster resonance energy transfer in living cells, … | hit rate 0.098% among 340,000 | AID 743397 | inhibition, % at 12.3 µM | HEK cells, CFP/YFP FRET ICDI-IQ, plate reader, 10 min; percent FRET-ratio fall versus neutral wells;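 active means mean replicate inhibition of at least 30% and at least 1% of replicates passing that level; inconclusive means only one of the two criteria is met; inactive means neither criterion is met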;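 further: 0% = median of the neutral control wells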
Vif inh: blocks HIV Vif function. HEK293T cells, Vif self-association by quenched fluorescence, imaging, 24 h. inhibition, % at 7.49 µM. hit rate 0.35% among 340,000; in the data active means inhibition above about 50%, passing the limit was not always enough; inconclusive means no clear call, values can overlap the other calls; inactive means below about 31%
SR-BI uptake up: activators of SR-BI mediated HDL lipid uptake; CHO ldlA[mSR-BI] cells, DiI-HDL uptake fluorescence, 3 h; 100 = double the neutral-control signal; activation, % at 12.5 µM; hit rate 0.096% among 320,000; AID 504775;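 active means mean replicate activation of at least 60% and every replicate at or above 60%; inconclusive means mean or all-replicate condition met, but not both; inactive means mean below 60% and not all replicates reaching 60%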;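 further: 0% = median plate neutral-control signal and 100% = twice that signal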
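Material: SR-BI-overexpressing, LDLR-lacking CHO cells; schedule: compound exposure 3 h, 37 °C; reagent: DiI-labelled HDL at 10 µg/mL final; technique: bottom-read fluorescence, 550/595 nm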
NTR1 agonist: agonists of human neurotensin receptor NTR1. activation, % at 20 µM. NTR1-U2OS beta-arrestin-GFP spot imaging, agonist mode. hit rate 0.17% among 330,000. P30989;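 active means activation at or above 40% of the spot to cytoplasm intensity ratio, with at least 20 cells analyzed; inconclusive means wells under 20 cells, flagged as cytotoxic or low count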;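 further: 0% = DMSO without peptide and 100% = 100 nM NTR1 peptide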
V-ATPase pH: alters yeast V-ATPase proton transport | response, % at 10 µM | hit rate 0.37% among 350,000 | S. cerevisiae, pHLuorin cytosolic pH fluorescence | AID 504577; in the data active means response mostly above about 7.3%, no sharp cut-off; inactive means mostly below about 5.4%; further: actives read high
V-ATPase pH SP: regulators of yeast V-ATPase proton transport; hit rate 2% among 980; S. cerevisiae pHLuorin cytosolic pH; shares compounds with V-ATPase pH; response, % at 10 µM; AID 602197; in the data active means response above about 24%;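 further: plate controls were vehicle wells for no effect and positive control wells for full effect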
An asterisk follows results filed as active; ? = inconclusive; . = no result shown.

SMILES	SR-BI DiI inh	CaV13 ICDI inh	Vif inh	SR-BI uptake up	NTR1 agonist	V-ATPase pH	V-ATPase pH SP
O=C(Nc1ccn(Cc2c(F)c(F)cc(F)c2F)n1)c1cccc(Cn2cc([N+](=O)[O-])cn2)c1	55	-12	-3	-55	1	19*	1
Cc1oc(-c2ccc(-c3ccccc3)cc2)nc1CN1CCN(CC(=O)N(C)C)CC1	-9	-6	-1	9	0	0	.
CNC(=O)C[C@H]1C(=O)N(c2ccc(OC)cc2)C[C@@H]1C	.	-8	1	.	.	-1	.
COc1ccc(Nc2ncnc3c2cnn3-c2ccccc2)cc1OC	21	-6	-7	-21	0	11*	5
CN1CCN(CC(=O)Nc2c(C#N)cnn2-c2ccccc2)CC1	.	-14	22	.	0	1	.
CCc1noc(C)c1C(=O)NNC(=O)c1ccc(Br)cc1	-28	-5	10	28	2	0	.
O=C(c1c(F)cccc1F)N1CCC(O)(c2ccc(F)cc2)CC1	1	-3	-2	-1	0	1	.
CC(=O)c1cccc(Nc2nc3ccccc3n3cnnc23)c1	15	-17	3	-15	5	2	.
O=C(CSc1nnc(-c2ccccc2)o1)OCc1ccccc1	.	-6	-1	.	5	-5	3
COc1ccc([N+](=O)[O-])cc1N(CC(=O)N1CCN(Cc2ccccc2)CC1)S(C)(=O)=O	-29	-2	-3	29	-1	8.8*	0
COCCNC(=S)N(CCc1c(C)[nH]c2ccccc12)Cc1ccco1	61	-4	0	-61	3	11*	-3
COc1ccc(C(=O)CNc2ccccc2C#N)cc1	.	0	2	.	1	9.3*	2
NC(=O)c1ccccc1NC(=O)CSC1=NCCS1	-20	-5	4	20	0	-2	.
Cc1csc(NC(=O)CSc2nncn2C)n1	-1	-4	?	1	0	13*	-2
O=c1cc(CCl)nc2sc3ccccc3n12	.	-5	0	.	3	13*	1
Clc1ccc(-c2csc(N3CCSCC3)n2)cc1	25	4	32	-25	4	2	.
C/C(=N\NC(=S)NC1CCCCC1)c1cccc(C(F)(F)F)c1	-6	-15	0	6	6	13*	2
COC(=O)c1ccccc1NC(=O)CN1CCCCC1	-20	-4	1	20	0	12*	1
CC(C)c1ccc(NC(=O)/C(C#N)=C/c2ccncc2)cc1	63	-6	-5	-63	0	13*	17
CCOC(=O)c1c(-c2ccc(C)o2)csc1NC(=O)CSc1nnc(C)s1	8	-5	-5	-8	1	9.2*	-1
COCCNC(=O)c1ccccc1NC(=O)c1ccc(OC)c(OC)c1	25	-4	2	-25	-1	11*	2
CC1=C(C#N)CCC(=O)N1Cc1c(F)cccc1Cl	-21	-5	2	21	0	9	-3
CCOC(=O)c1c(-c2ccccc2)csc1NC(=O)CSc1nnc(C)s1	10	-6	-5	-10	7	1	.
Cc1[nH]c(C)c(S(=O)(=O)N(Cc2ccccc2)C(C)(C)C)c1C(=O)N1CCCC1	-5	-6	-5	5	0	10*	3
Cc1nc2ccc(NC(=O)c3cc(Cl)ccn3)cc2s1	16	-3	1	-16	0	4	.
SMILES	SR-BI DiI inh	CaV13 ICDI inh	Vif inh	SR-BI uptake up	NTR1 agonist	V-ATPase pH	V-ATPase pH SP
CCOc1ccc(NC(=O)CCC(=O)N/N=C(\C)c2cccs2)cc1	-5	.	-8	5	0	8.8*	1
Cc1cc(C)cc(NS(=O)(=O)c2ccc3oc(=O)ccc3c2)c1	-4	-5	.	4	0	14*	3
CC(=O)Nc1ccc(NC(=O)CSc2nnc(NC(=O)Cc3ccc(F)cc3)s2)cc1	-6	-2	8	6	0	8.3*	2
CCOc1ccc(NC(=O)c2ccco2)cc1	0	-7	19	0	-1	2	.
C=C1[C@@H](OC(C)=O)C=C[C@@]2(C)C=CC(=O)[C@@](C)(OC(C)=O)[C@@H]2[C@@H](OC(C)=O)[C@]2(O)[C@@H](C)C(=O)O[C@H]2[C@H]1Cl	.	.	-12	.	.	.	.
CCCC(=O)Nc1sc(C)c(C)c1C#N	0	-7	-3	0	0	2	.
COc1cc(CNCc2ccc(OC)c(OC)c2OC)cc(OC)c1	2	-4	-16	24	0	12*	-5
CCOC(=O)C1CCCN(c2c(NCCCN3CCCC(C)C3)c(=O)c2=O)C1 (stereo not given)	-4	-6	12	4	-2	13*	-1
CCN(CC)C(=O)CSc1nnc(-c2ccccc2)o1	-6	-5	18	6	0	-1	2
O=C(O)C(Cc1c[nH]c2ccccc12)N1C(=O)C2C3c4ccccc4C(c4ccccc43)[C@@H]2C1=O (stereo not given in full)	-12	-6	0	12	2	-6	.
Cc1ccc(-c2nc(Nc3ccc(N4CCOCC4)cc3)c3ccccc3n2)cc1	64	-4	.	-64	32	0	.
O=C(N/N=C/c1ccccn1)c1cccc([N+](=O)[O-])c1	-8	-5	0	8	3	0	.
O=C(O)CCC(=O)NN1C(=O)c2ccccc2NC1c1ccco1 (stereo not given)	.	-3	12	.	0	-4	.
COc1ccccc1CNC(=O)C1CCN(c2ncnc3c2nc2n3CCCCC2)CC1	18	-7	-6	.	1	12*	0
O=C(CCNC(=O)c1ccccc1)NNC(=O)COc1ccccc1Cl	-35	-6	2	35	3	8.2*	0
Cc1ccccc1C(=O)Nc1c(C(=O)N2CCCC2)cnn1-c1ccccc1	-20	-9	.	20	-1	1	.
C/C(=N\NC(=S)NC1CCCCC1)c1cccc(Br)c1	9	-15	-4	-9	30	2	.
O=C(OCc1cc(=O)n2c(n1)sc1ccccc12)c1ccc(O)cc1	-11	-2	-2	11	0	6	.
COc1ccccc1NC(=O)c1ccccc1S(=O)(=O)c1ccccc1[N+](=O)[O-]	7	-16	-3	-7	-1	11*	6
COc1cc(CC(=O)OCC(=O)NC2CCCC2)cc(OC)c1OC	-14	-2	-5	14	0	12*	-1
Cc1ccc(S(=O)(=O)NC(=O)NCCCCNC(=O)NS(=O)(=O)c2ccc(C)cc2)cc1	-13	-5	.	13	-2	18*	1
COc1ccc(-c2nc3ccccc3c(=O)n2NC(=O)Cc2ccccc2)cc1	-16	-3	0	16	1	9.8*	1

Screening data from PubChem BioAssay.
